Measurements: publication PMC3863817 (Scientific Reports, 2013)

How the values were obtained:
KB cells = test: Measurement of cellular ATP levels; assay type: cell-based, human; settings: positive control, 1 μM for 4 h
Procedure, shortened: (§1)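 Cells plated at 2 × 10^5 per well and grown 1 day. They were exposed to 20 μM test compound for 4, 8, 16 or 24 h, or to rotenone (1 μM, 4 h) as positive control, at 37°C. KB cells were in folic acid-depleted RPMI-1640 and COS7 in DMEM, each with 10% FBS. Harvested cells were lysed in 1% TCA/4 mM EDTA for 20 min on ice, then Tris (pH 7.4). ATP was read with a bioluminescent kit on a chemiluminometer.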

COS7 cells = test: Measurement of cellular ATP levels; assay type: cell-based, African green monkey; settings: positive control, 1 μM for 4 h
Procedure, shortened: as §1

C=C(C)[C@H]1Cc2c(ccc3c2O[C@@H]2COc4cc(OC)c(OC)cc4[C@@H]2C3=O)O1 [rotenone]
Cellular ATP level, in words (KB cells): induce a decrease in cellular ATP level | Cellular ATP level, in words (COS7 cells): induce a decrease in cellular ATP level
